Assay results from article PMC3786410 (Bioorganic & medicinal chemistry, 2013).
Where two headings read alike, the source gives them in different places. Blank lines part the entries; values can stand above or below the molecule they belong to.

What was measured:
[1] = system: CRE-bla parental cell line; test: parental CRE-bla CHO cell line counterscreen assay; type: cell-based
Procedure, shortened: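 Counterscreen in the parental CRE-β-lactamase reporter CHO line without S1PR2, run alongside the S1PR2 assay. Hits were retested in triplicate at 5 micromolar and then tested in dose response.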

[2] = system: CRE; conditions: ref PubChem AID 662; cited from earlier work
[3] = molecular target: T1, S1PR2 (Homo sapiens, UniProt O95136); test: S1PR2 CRE-bla CHO reporter agonist assay; type: cell-based; conditions: for EC50: read-out: EC50 S1PR2; for Emax: read-out: Max Activity (% of 1 μM S1P)
Procedure, shortened: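 Stable CHO line carrying a CRE-driven β-lactamase reporter and expressing human S1PR2, run in 384-well format. […] For antagonist challenge, agonist dose responses were run with a reference S1PR2 antagonist at 10, 30 or 90 nM.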

[4] = molecular target: S1PR1 (Homo sapiens, UniProt P21453); test: S1PR1 agonist assay; type: cell-based
[5] = molecular target: S1PR3 (Homo sapiens, UniProt Q99500); test: S1PR3 agonist assay; type: cell-based
[6] = molecular target: T2, S1PR4 (Homo sapiens, UniProt O95977); test: S1PR4 agonist assay; type: cell-based
T2 sequence (O95977 1-384): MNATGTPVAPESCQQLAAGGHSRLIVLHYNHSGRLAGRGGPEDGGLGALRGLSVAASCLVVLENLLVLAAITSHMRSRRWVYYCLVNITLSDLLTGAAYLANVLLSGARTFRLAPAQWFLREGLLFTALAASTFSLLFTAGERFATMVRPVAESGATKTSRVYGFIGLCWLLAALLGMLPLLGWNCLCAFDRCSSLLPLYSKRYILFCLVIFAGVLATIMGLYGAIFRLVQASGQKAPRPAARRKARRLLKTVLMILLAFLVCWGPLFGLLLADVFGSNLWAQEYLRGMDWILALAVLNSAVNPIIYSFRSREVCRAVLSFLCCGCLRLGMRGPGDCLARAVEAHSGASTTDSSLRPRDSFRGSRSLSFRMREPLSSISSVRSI

[7] = molecular target: S1PR5 (Homo sapiens, UniProt Q9H228); test: S1PR5 agonist assay; type: cell-based
[8] = molecular target: wild type S1PR2 (Homo sapiens, UniProt O95136); test: GloSensor cAMP assay, wild type S1PR2-eGFP Jump-In CHO cells; type: cell-based
[9] = molecular target: T1, S1PR2; test: JTE-013 inhibition of agonists in the S1PR2 CRE-bla assay; type: cell-based; conditions: linear regression of Schild plot, against S1P
[10] = molecular target: T1, S1PR2; test: 33P-S1P radioligand competition binding assay; conditions: read-out: IC50, displacement of radiolabeled S1P, S1PR2-CRE bla cells, 4°C
[11] = molecular target: triple mutant S1PR2 (R108A, E109A and K269A) (Homo sapiens, UniProt O95136, E109A/K269A/R108A); test: GloSensor cAMP assay, triple mutant S1PR2-eGFP Jump-In CHO cells; type: cell-based
Sequence of triple mutant S1PR2 (R108A, E109A and K269A) (O95136 whole entry R108A/E109A/K269A): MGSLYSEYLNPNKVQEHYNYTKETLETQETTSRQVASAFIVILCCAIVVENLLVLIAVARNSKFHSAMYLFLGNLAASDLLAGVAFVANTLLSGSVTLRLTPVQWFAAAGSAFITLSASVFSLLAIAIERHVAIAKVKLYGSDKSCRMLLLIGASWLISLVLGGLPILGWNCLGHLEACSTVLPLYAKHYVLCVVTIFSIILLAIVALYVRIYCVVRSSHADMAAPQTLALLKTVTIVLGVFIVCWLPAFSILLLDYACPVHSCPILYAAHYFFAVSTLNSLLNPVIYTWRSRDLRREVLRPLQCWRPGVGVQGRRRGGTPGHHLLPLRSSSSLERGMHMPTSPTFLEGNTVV

T1 sequence (O95136 whole entry): as the sequence (O95136 whole entry R108A/E109A/K269A) above, with A108R, A109E, A269K counted along it
Sequence of S1PR3 (Q99500 whole entry, species assumed): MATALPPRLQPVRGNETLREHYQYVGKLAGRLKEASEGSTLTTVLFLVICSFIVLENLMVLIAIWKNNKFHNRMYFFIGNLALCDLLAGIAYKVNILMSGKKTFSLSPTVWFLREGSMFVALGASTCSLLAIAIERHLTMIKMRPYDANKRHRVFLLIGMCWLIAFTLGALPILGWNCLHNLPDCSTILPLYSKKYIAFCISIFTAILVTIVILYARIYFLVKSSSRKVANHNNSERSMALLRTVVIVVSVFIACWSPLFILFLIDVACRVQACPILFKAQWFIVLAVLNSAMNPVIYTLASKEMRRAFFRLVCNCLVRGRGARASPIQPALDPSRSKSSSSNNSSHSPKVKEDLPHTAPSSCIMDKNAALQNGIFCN
Sequence of wild type S1PR2 (O95136 whole entry): as the sequence (O95136 whole entry R108A/E109A/K269A) above, with A108R, A109E, A269K counted along it
Sequence of S1PR1 (P21453 whole entry, species assumed): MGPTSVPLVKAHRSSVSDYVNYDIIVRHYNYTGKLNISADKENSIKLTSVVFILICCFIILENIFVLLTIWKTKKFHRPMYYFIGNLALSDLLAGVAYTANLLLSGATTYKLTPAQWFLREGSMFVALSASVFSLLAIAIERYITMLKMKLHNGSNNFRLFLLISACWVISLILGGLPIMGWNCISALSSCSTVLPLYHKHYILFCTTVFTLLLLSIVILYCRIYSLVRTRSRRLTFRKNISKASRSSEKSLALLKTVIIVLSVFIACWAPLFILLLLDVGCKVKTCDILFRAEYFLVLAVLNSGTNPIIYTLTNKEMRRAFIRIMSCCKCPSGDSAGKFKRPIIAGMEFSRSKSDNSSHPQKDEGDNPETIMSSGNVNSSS
Sequence of S1PR5 (Q9H228 whole entry, species assumed): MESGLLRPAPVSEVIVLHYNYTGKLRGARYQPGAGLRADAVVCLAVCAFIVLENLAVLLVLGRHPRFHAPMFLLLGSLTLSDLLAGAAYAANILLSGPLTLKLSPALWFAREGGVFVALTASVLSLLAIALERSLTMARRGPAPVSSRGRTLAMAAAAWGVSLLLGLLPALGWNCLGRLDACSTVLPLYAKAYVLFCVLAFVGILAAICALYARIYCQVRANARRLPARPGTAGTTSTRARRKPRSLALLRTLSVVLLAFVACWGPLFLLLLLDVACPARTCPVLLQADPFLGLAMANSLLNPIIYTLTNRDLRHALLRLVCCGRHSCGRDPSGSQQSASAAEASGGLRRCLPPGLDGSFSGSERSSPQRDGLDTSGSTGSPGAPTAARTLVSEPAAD

increase in potency ([3]; cyanide group in place of the trifluoromethyl of 10): 1.6 fold
EC50 ([3]; Table 3, synthesized compounds): 480 nM
Emax ([3]; Table 3): 100%
activity in S1PR1 agonist assay [4]: inactive
activity in S1PR3 agonist assay [5]: inactive
activity in S1PR4 agonist assay [6]: inactive
activity in S1PR5 agonist assay [7]: inactive
EC50 ([8]; read-out: EC50, cAMP response): 1600 nM
SMILES: Cc1cc(C(=O)Cn2cc(C#N)ccc2=O)c(C)n1Cc1ccccc1 [compound 14]
activity in the CRE-bla counterscreen (in words) [1]: inactivity

EC50 ([3]; Table 2, purchased analogues of XAX-164): 550 nM
Emax ([3]; Table 2): 130%
activity in S1PR1 agonist assay [4]: inactive
activity in S1PR3 agonist assay [5]: inactive
activity in S1PR4 agonist assay [6]: inactive
activity in S1PR5 agonist assay [7]: inactive
SMILES: Cc1ccc(Sc2ccc(C3SCCS3)cc2[N+](=O)[O-])cc1 [compound 3]

Further lines, the molecule ahead of its results:

SMILES: CCOC(=O)c1c(C)n(C)c2ccc(OCC(O)Cn3nc(C)cc3C)cc12 (stereo not drawn) [MLS000049871]
activity in the CRE-bla counterscreen (in words) [1]: inactive
activity in PubChem AID 662 [2]: active

SMILES: Cc1nn(C)c2nc(NNC(=O)Nc3cc(Cl)nc(Cl)c3)cc(C(C)C)c12 [JTE-013]
Ki [9]: 20 nM
IC50 [10]: 53 nM

SMILES: CCCCCCCCCCCCC/C=C/[C@@H](O)[C@@H](N)COP(=O)(O)O [S1P, Sphingosine 1-phosphate, reference compound]
agonist efficacy (in words) [8]: full agonists
cAMP response (in words) [11]: did not elicit a rise in luciferase activity
